Measured values reported in ChEMBL document CHEMBL1134509, “Transformation of a kappa-opioid receptor antagonist to a kappa-agonist by transfer of a guanidinium group from the 5'- to 6'-position of naltrindole” (J Med Chem, 2001).

Assays:
[1] = target: Mu-type opioid receptor (Cavia porcellus) (UniProt P97266); conditions: Ileum, 20 nM
[2] = target: Delta-type opioid receptor (Mus musculus) (UniProt P32300); test: Opioid antagonist potency, determined in mouse vas deferens (MVD) preparation, using DADLE (delta-opioid) as agonist, expressed as IC50 ratio; type: functional
Chain of Delta-type opioid receptor (Mus musculus) (P32300 whole entry): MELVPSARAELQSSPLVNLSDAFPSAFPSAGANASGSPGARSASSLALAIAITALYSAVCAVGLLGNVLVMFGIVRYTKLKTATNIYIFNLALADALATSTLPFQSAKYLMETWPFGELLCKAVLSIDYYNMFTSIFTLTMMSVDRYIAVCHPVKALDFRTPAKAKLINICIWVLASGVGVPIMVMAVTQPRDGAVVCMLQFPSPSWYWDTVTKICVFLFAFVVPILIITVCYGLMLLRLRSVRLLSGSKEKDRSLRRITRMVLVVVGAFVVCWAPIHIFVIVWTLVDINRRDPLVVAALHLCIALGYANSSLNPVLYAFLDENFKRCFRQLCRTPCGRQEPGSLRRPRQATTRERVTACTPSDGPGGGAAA
Outline: (§1)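 Electrically stimulated mouse vas deferens. Antagonist, normally 100 nM, preincubated 15 min before concentration-response curves to δ agonist DADLE, obtained with and without antagonist in the same preparation. IC50 ratio from the curves; Ke = [antagonist]/(IC50 ratio − 1), not computed when ratio <1. Mean ± SEM.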

[3] = target: Kappa-type opioid receptor (Cavia porcellus) (UniProt P41144); conditions: Ileum, 20 nM
Chain of Kappa-type opioid receptor (Cavia porcellus) (P41144 whole entry): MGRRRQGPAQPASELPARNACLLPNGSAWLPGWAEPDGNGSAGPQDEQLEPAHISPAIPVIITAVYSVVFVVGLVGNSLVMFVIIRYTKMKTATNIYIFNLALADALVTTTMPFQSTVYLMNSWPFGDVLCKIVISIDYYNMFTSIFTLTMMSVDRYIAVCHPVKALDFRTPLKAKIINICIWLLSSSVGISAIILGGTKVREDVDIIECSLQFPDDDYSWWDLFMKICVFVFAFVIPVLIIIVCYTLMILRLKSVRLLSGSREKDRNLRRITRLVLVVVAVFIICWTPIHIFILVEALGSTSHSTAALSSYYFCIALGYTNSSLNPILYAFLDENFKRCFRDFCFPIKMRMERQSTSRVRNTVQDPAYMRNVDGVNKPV

[4] = target: T1, Kappa-type opioid receptor (Rattus norvegicus, UniProt P34975); test: Effect on binding to wild-type opioid receptor kappa 1 using [3H]diprenorphine in transiently expressed […] HEK293 cells; type: cell-based
T1 sequence (P34975 whole entry): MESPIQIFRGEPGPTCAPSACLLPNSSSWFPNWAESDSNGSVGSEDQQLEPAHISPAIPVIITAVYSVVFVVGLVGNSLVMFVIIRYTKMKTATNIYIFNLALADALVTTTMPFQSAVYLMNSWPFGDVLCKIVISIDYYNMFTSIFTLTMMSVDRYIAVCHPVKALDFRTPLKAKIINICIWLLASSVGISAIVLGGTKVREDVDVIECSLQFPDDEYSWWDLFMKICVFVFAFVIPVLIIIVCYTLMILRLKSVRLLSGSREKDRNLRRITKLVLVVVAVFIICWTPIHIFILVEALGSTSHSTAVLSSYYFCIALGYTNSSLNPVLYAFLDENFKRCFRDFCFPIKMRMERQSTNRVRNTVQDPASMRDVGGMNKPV
Outline: (§2)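 Run in 25 mM HEPES pH 7.4 for 90 min at room temperature, filtered and scintillation counted. Nonspecific binding defined with 10 µM naltrexone. Ki from IC50 by Cheng-Prusoff, mean ± SE of three experiments in duplicate.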

[5] = target: Kappa-type opioid receptor (Rattus norvegicus, UniProt P34975, E297A); test: Effect on binding to kappa(Glu297Ala) opioid receptor, using [3H]diprenorphine in transiently expressed […] HEK293 cells; type: cell-based
Chain of Kappa-type opioid receptor (Rattus norvegicus, UniProt P34975, E297A) (P34975 whole entry E297A): as the sequence (P34975 whole entry) above, with E297A counted along it
Outline: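 Rat κ receptor carrying the Glu297Ala mutation, subcloned in pcDNA3, was transiently expressed in HEK-293 cells by calcium phosphate transfection. Ki was derived by Cheng-Prusoff.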

[6] = target: Kappa-type opioid receptor (Cavia porcellus) (UniProt P41144); test: Opioid antagonist potency, determined in the guinea pig ileum (GPI) preparation, by employing EK (kappa-opioid) as agonist, expressed as IC50 ratio; type: functional, tissue-based
Outline: (§3)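 Electrically stimulated guinea pig ileal longitudinal muscle. Antagonist at 100 nM unless noted (some at 20 nM) was preincubated 15 min, then concentration-response curves to κ agonist ethylketazocine or µ agonist morphine were run with and without antagonist in the same tissue. IC50 ratio taken from the curves; Ke = [antagonist]/(IC50 ratio − 1). Mean ± SEM, n in parentheses.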

[7] = target: Delta-type opioid receptor (Mus musculus) (UniProt P32300); test: Opioid antagonist potency, determined in mouse vas deferens (MVD) preparation, using DADLE (delta-opioid) as agonist (Ke=antagonist/IC50 ratio -1); type: functional
Outline: as §1

[8] = target: Kappa-type opioid receptor (Cavia porcellus) (UniProt P41144); test: Opioid antagonist potency towards opioid receptor kappa 1 determined in guinea pig ileum preparation; type: functional, tissue-based
Outline: as §3

[9] = target: Mu-type opioid receptor (Cavia porcellus) (UniProt P97266); test: Opioid antagonist potency, determined in guinea pig ileum (GPI) preparation, using morphine (mu-opioid) as agonist, expressed as IC50 ratio; type: functional, tissue-based
Outline: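 Morphine concentration-response curves in electrically stimulated guinea pig ileal longitudinal muscle, run with and without antagonist (100 nM unless noted, 15 min preincubation) in the same preparation. Result expressed as the IC50 ratio of agonist with versus without antagonist.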

[10] = target: Mu-type opioid receptor (Cavia porcellus) (UniProt P97266); test: Opioid antagonist potency, determined in guinea pig ileum (GPI) preparation, using morphine (mu-opioid) as agonist (Ke=antagonist/IC50 ratio -1); type: functional, tissue-based
Outline: as §3

[11] = target: T1, Kappa-type opioid receptor; test: Binding affinity towards rat opioid receptor kappa 1 was determined using [3H]diprenorphine radioligand
Outline: as §2

Mu-type opioid receptor = Mu-type opioid receptor (Rattus norvegicus, UniProt P33535); test: Binding affinity towards rat mu-opioid receptor was determined using [3H]diprenorphine as radioligand
Chain of Mu-type opioid receptor (P33535 whole entry): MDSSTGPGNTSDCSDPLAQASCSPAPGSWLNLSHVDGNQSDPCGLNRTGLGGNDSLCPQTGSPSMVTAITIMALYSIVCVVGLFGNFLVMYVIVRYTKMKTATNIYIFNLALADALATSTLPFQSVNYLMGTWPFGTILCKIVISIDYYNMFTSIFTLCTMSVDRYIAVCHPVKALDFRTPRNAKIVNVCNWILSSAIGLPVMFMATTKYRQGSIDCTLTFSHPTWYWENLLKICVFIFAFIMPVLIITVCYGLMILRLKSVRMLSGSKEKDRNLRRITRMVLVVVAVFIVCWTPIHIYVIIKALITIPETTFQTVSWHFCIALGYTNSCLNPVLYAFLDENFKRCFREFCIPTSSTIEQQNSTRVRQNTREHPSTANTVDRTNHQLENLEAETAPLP
Outline: as §2

[12] = target: Delta-type opioid receptor (Mus musculus, UniProt P32300); test: Binding affinity towards mouse delta-opioid receptor was determined using [3H]diprenorphine as radioligand
Chain of Delta-type opioid receptor (P32300 whole entry): as the sequence (P32300 whole entry) above
Outline: as §2

Chain of Mu-type opioid receptor (Cavia porcellus) (P97266 whole entry): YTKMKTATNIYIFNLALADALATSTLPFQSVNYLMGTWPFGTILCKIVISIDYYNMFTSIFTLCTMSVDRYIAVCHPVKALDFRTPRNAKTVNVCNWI

For Oc1ccc2c3c1O[C@H]1c4[nH]c5c(c4C[C@@]4(O)[C@@H](C2)N(CC2CC2)CC[C@]314)C[C@@]1(O)[C@H]2Cc3ccc(O)c4c3[C@@]1(CCN2CC1CC1)[C@H]5O4, the IC50 ratio [1] was 2.6, the IC50 ratio [2] was 10.4 and the IC50 ratio [3] was 49.8.
Work on N=C(N)Nc1ccc2c3c([nH]c2c1)[C@@H]1Oc2c(O)ccc4c2[C@@]12CCN(CC1CC1)[C@H](C4)[C@]2(O)C3 yielded a Ki [4] of 1.13 nM, an IC50 ratio [2] of 0.2 and a Ki [5] of 12.3 nM.
For N=C(N)Nc1cccc2c3c([nH]c12)[C@@H]1Oc2c(O)ccc4c2[C@@]12CCN(CC1CC1)[C@H](C4)[C@]2(O)C3, the IC50 ratio [6] was 2, the Ke [7] was 0.96 nM and the Ke [8] was 100 nM. The Ki [4] was 32.7 nM, the IC50 ratio [2] was 105 and the IC50 ratio [9] was 1.4. For the same compound, the Ke [10] was 238 nM and the Ki [5] was 47.3 nM.
Compound N=C(N)Nc1cccc2[nH]c3c(c12)C[C@@]1(O)[C@H]2Cc4ccc(O)c5c4[C@@]1(CCN2CC1CC1)[C@H]3O5 has a Ki [11] of over 1000 nM, an IC50 ratio [6] of 2.3 and a Ki (Mu-type opioid receptor) of over 1000 nM. The Ki [12] was over 1000 nM, the Ke [7] was 263 nM and the Ke [8] was 80 nM. For the same compound, the IC50 ratio [2] was 1.4 and the IC50 ratio [9] was 0.34.
For N=C(N)Nc1ccc2[nH]c3c(c2c1)C[C@@]1(O)[C@H]2Cc4ccc(O)c5c4[C@@]1(CCN2CC1CC1)[C@H]3O5 [GUANIDINONALTRINDOLE], the Ke [8] was 0.16 nM, the Ki [4] was 0.21 nM and the IC50 ratio [3] was 139.
